# Experiments:
# [1] = system: Neisseria gonorrhoeae; experiment: Antimicrobial activity against wild type Neisseria gonorrhoeae O strain incubated for 20 to 24 hrs by CLSI protocol based broth microdilution method; type: functional; conditions: time 20-24 hrs
# [2] = system: Staphylococcus aureus; experiment: Antibacterial activity against methicillin-resistant Staphylococcus aureus USA300 by CLSI method; type: functional
# [3] = Cytotoxicity activity against human K/VP.5 cells assessed as inhibition of cellular growth; type: toxicity, cell-based
# In short: (§1)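 Human K562 leukemia cells were tested alongside K/VP.5, an etoposide-resistant clonal subline derived from them that has reduced levels of human topoisomerase IIα. Cell growth inhibition was expressed as an IC50.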
# [4] = system: Staphylococcus aureus; experiment: Antibacterial activity against Staphylococcus aureus ATCC 29213 by CLSI method; type: functional
# [5] = molecular target: Topoisomerase IV (Staphylococcus aureus, UniProt P0C1S7+P0C1U9); experiment: Inhibition of Staphylococcus aureus DNA topoisomerase 4 decatenation activity using kDNA as substrate incubated for 10 to 20 min by ethidium bromide/bromophenol blue staining based agarose gel electrophoresis analysis; type: protein-complex assay
# [6] = Cytotoxicity activity against human K562 cells assessed as inhibition of cellular growth; type: toxicity, cell-based; in short: as §1
# [7] = system: Staphylococcus aureus; experiment: Antibacterial activity against cystic fibrosis isolate Staphylococcus aureus by CLSI method; type: functional
# [8] = system: Neisseria gonorrhoeae; experiment: Antimicrobial activity against Neisseria gonorrhoeae G strain harbouring type 2 topoisomerase GyrA S91F and ParE G410V mutant incubated for 20 to 24 hrs by CLSI protocol based broth microdilution method; type: functional; conditions: time 20-24 hrs
# [9] = system: Staphylococcus aureus; experiment: Antibacterial activity against Staphylococcus aureus 3527 by CLSI method; type: functional
# [10] = system: Neisseria gonorrhoeae; experiment: Antimicrobial activity against wild type Neisseria gonorrhoeae P strain incubated for 20 to 24 hrs by CLSI protocol based broth microdilution method; type: functional; conditions: time 20-24 hrs
# [11] = system: Neisseria gonorrhoeae; experiment: Antimicrobial activity against Neisseria gonorrhoeae K strain harbouring type 2 topoisomerase GyrA S91F, D95N and ParC S87R, S88P mutant incubated for 20 to 24 hrs by CLSI protocol based broth microdilution method; type: functional; conditions: time 20-24 hrs
# [12] = system: Staphylococcus aureus; experiment: Selectivity ratio of IC50 for inhibition of Staphylococcus aureus DNA topoisomerase 4 decatenation activity to IC50 for inhibition of Staphylococcus aureus DNA gyrase supercoiling activity
# [13] = system: Neisseria gonorrhoeae; experiment: Antimicrobial activity against wild type Neisseria gonorrhoeae F strain incubated for 20 to 24 hrs by CLSI protocol based broth microdilution method; type: functional; conditions: time 20-24 hrs
# [14] = system: Neisseria gonorrhoeae; experiment: Antimicrobial activity against wild type Neisseria gonorrhoeae Y strain harbouring type 2 topoisomerase GyrA S91F, D95G and ParC S87R mutant incubated for 20 to 24 hrs by CLSI protocol based broth microdilution method; type: functional; conditions: time 20-24 hrs
# [15] = molecular target: DNA gyrase (Staphylococcus aureus, UniProt P0A0K8+P20831); experiment: Inhibition of Staphylococcus aureus DNA gyrase supercoiling activity incubated for 25 min by ethidium bromide/bromophenol blue staining based agarose gel electrophoresis analysis; type: protein-complex assay
# [16] = Metabolic stability in mouse liver microsomes assessed as half life; type: ADME, Microsome
# [17] = system: Staphylococcus aureus; experiment: Antibacterial activity against Staphylococcus aureus harbouring GyrA D83N mutant by CLSI method; type: functional
# [18] = system: Neisseria gonorrhoeae; experiment: Antimicrobial activity against wild type Neisseria gonorrhoeae V strain harbouring type 2 topoisomerase GyrA S91F, D95G and ParC S87R mutant incubated for 20 to 24 hrs by CLSI protocol based broth microdilution method; type: functional; conditions: time 20-24 hrs
# [19] = molecular target: Voltage-gated inwardly rectifying potassium channel KCNH2 (Homo sapiens, UniProt Q12809); experiment: Inhibition of hERG cardiac ion channel; type: toxicity
# In short: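 hERG channel inhibition was run by a contract lab. […] Determinations were made in duplicate or triplicate (n = 2 or 3).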
# [20] = system: Neisseria gonorrhoeae; experiment: Antimicrobial activity against wild type Neisseria gonorrhoeae ATCC 49226 incubated for 20 to 24 hrs by CLSI protocol based broth microdilution method; type: functional; conditions: time 20-24 hrs
# [21] = Inhibition of Neisseria gonorrhoeae DNA topoisomerase 4 decatenation activity using kDNA as substrate incubated for 10 to 20 min by ethidium bromide/bromophenol blue staining based agarose gel electrophoresis analysis
# In short: (§2)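 The N. gonorrhoeae enzymes were assayed separately: supercoiling by DNA gyrase, and decatenation of kDNA by topoisomerase IV. Concentration–response data were collected over at least three independent experiments and summarized with standard deviation, and IC50 values were derived.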
# [22] = Inhibition of Neisseria gonorrhoeae DNA gyrase supercoiling activity incubated for 25 min by ethidium bromide/bromophenol blue staining based agarose gel electrophoresis analysis; in short: as §2
# [23] = system: Neisseria gonorrhoeae; experiment: Antimicrobial activity against Neisseria gonorrhoeae M strain harbouring type 2 topoisomerase GyrA S91F,D95G mutant incubated for 20 hrs by agar dilution method; type: functional
# [24] = system: Neisseria gonorrhoeae; experiment: Antimicrobial activity against Neisseria gonorrhoeae L strain harbouring type 2 topoisomerase GyrA S91F,D95N and ParC D86N,S88P mutant incubated for 20 hrs by agar dilution method; type: functional
SMILES,MIC [1] [µg/mL],MIC [2] [µg/mL],IC50 [3] [µM],MIC [4] [µg/mL],IC50 [5] [µM],IC50 [6] [µM],MIC [7] [µg/mL],MIC [8] [µg/mL],MIC [9] [µg/mL],MIC [10] [µg/mL],MIC [11] [µg/mL],Ratio IC50 [12],MIC [13] [µg/mL],MIC [14] [µg/mL],IC50 [15] [µM],half-life [16] [min],MIC [17] [µg/mL],MIC [18] [µg/mL],IC50 [19] [µM],MIC [20] [µg/mL],also measured
O=c1ccc2ccc(F)c3c2n1CC3C[C@H]1OC[C@H](NCc2ccc3c(c2)OCCO3)CO1 (stereo partly specified),0.25,0.25,33.9,0.125,0.6,29.1,0.25,0.5,0.25,0.25,0.12,2.6,≤ 0.03,≤ 0.03,0.23,3.26,4,≤ 0.03,35,0.12,–
COc1ccc2ncc(F)c(C[C@H](O)[C@H]3OC[C@H](NCc4ccc5c(c4)OCCO5)CO3)c2n1,≤ 0.03,–,–,–,–,–,–,0.5,–,≤ 0.03,≤ 0.03,–,≤ 0.03,≤ 0.03,–,–,–,≤ 0.03,–,≤ 0.03,–
O=C1COc2ccc(CN[C@H]3CO[C@H](CC4Cn5c(=O)ccc6ncc(F)c4c65)OC3)nc2N1 (stereo partly specified),1,1,> 200,2,1.4,> 200,2,2,2,2,1,0.33,0.12,1,4.2,66.3,8,0.5,97,1,–
O=c1ccc2ncc(F)c3c2n1CC3C[C@H]1OC[C@H](NCc2cc3c(cn2)OCCC3)CO1 (stereo partly specified),2,1,187,0.25,1.6,268,0.5,8,1,2,1,0.76,0.12,0.25,2.1,18.3,8,≤ 0.03,125,2,–
COc1ccc2ncc(F)c(C[C@H](O)[C@H]3OC[C@H](NC(=O)c4ccc5c(c4)OCCO5)CO3)c2n1,> 16,0.25,6,0.25,1.7,1.6,0.25,> 16,0.25,> 16,> 16,7.6,0.25,0.5,0.23,14.2,2,0.25,> 100,4,–
COc1ccc2ncc(F)c(C[C@H](O)[C@H]3OC[C@H](NCc4ccc5c(n4)NC(=O)CO5)CO3)c2n1,≤ 0.03,–,–,–,–,–,–,0.25,–,≤ 0.03,≤ 0.03,–,0.06,≤ 0.03,–,–,–,≤ 0.03,–,≤ 0.03,–
CO/N=C(\C(=O)N[C@@H]1C(=O)N2C(C(=O)O)=C(CSc3nc(=O)c(O)nn3C)CS[C@H]12)c1csc(N)n1 [CEFTRIAXONE],0.004,–,–,–,–,–,–,≤ 0.001,–,≤ 0.001,0.008,–,≤ 0.001,1,–,–,–,0.002,–,0.004,–
COc1ccc2ncc(F)c(C[C@H](O)[C@H]3OC[C@H](NC(=O)c4ccc5c(n4)NC(=O)CO5)CO3)c2n1,0.06,≤ 0.06,3.1,0.125,1.1,0.49,≤ 0.06,0.25,≤ 0.06,≤ 0.015,0.12,5.8,≤ 0.015,≤ 0.015,0.19,5.56,1,≤ 0.015,> 100,≤ 0.015,–
O=C1CSc2ccc(CN[C@H]3CO[C@H](CC4Cn5c(=O)ccc6ncc(F)c4c65)OC3)nc2N1 (stereo partly specified),–,1,128,1,2.1,81.7,1,–,1,–,–,1.5,–,–,1.4,36.4,8,–,55,–,–
O=C1COc2ccc(CN[C@H]3CO[C@H](CC4Cn5c(=O)ccc6ccc(F)c4c65)OC3)nc2N1 (stereo partly specified),0.25,0.25,127,0.5,1.3,101,0.5,0.25,0.25,0.25,0.12,0.81,0.06,0.12,1.6,18.4,4,≤ 0.03,30,0.12,–
COc1ccc2ncc(F)c(C[C@H](O)[C@H]3OC[C@H](NCc4cc5c(nn4)OCCO5)CO3)c2n1,32,–,–,–,–,–,–,> 32,–,32,> 32,–,8,16,–,–,–,8,–,32,–
COc1ccc2ncc(F)c(C[C@H](O)[C@H]3OC[C@H](NCc4cc5c(nn4)OCCS5)CO3)c2n1,16,–,–,–,–,–,–,32,–,16,16,–,1,0.5,–,–,–,≤ 0.03,–,8,IC50 [21]: 83 µM; IC50 [22]: 33 µM
O=c1ccc2ncc(=O)n3c2n1CC3CN1CCC(NCc2cc3c(cn2)OCCC3)CC1 (racemic),–,0.25,–,0.25,–,–,0.25,–,0.25,–,–,–,–,–,–,–,8,–,–,–,–
O=C(O)c1cn(C2CC2)c2cc(N3CCNCC3)c(F)cc2c1=O [CIPROFLOXACIN],–,–,–,–,–,–,–,–,–,–,–,–,–,–,–,–,–,–,–,–,MIC [23]: 2 µg/mL; MIC [24]: > 8 µg/mL
O=c1ccc2ccc(F)c3c2n1CC3C[C@H]1OC[C@H](NCc2cc3c(cn2)OCCC3)CO1 (stereo partly specified),0.5,0.5,85,≤ 0.25,2.9,109,≤ 0.25,2,0.5,1,0.5,5,≤ 0.03,≤ 0.03,0.58,3.64,2,≤ 0.03,53,0.25,–
O=c1ccc2ncc(F)c3c2n1CC3C[C@H]1OC[C@H](NCc2ccc3c(c2)OCCO3)CO1 (stereo partly specified),2,0.125,39.2,0.125,0.54,34.8,0.25,4,0.25,2,1,11,0.12,≤ 0.03,0.047,13.9,2,≤ 0.03,100,0.25,–
O=c1ccc2ccc(F)c3c2n1CC3C[C@H]1OC[C@H](NCc2cc3c(nn2)OCCS3)CO1 (stereo partly specified),16,1,103,0.5,7.4,38.7,0.5,32,1,16,32,4.4,2,2,1.7,21.9,8,4,200,16,–

# — ChEMBL document CHEMBL5131562, “1,3-Dioxane-Linked Novel Bacterial Topoisomerase Inhibitors: Expanding Structural Diversity and the Antibacterial Spectrum” (ACS Med Chem Lett, 2022)
